Measurements from ChEMBL document CHEMBL1811868, “Structure-activity relationship of 2-hydroxy-2-aryl-2,3-dihydro-imidazo[1,2-a]pyrimidinium salts and 2N-substituted 4(5)-aryl-2-amino-1H-imidazoles as inhibitors of biofilm formation by Salmonella Typhimurium and Pseudomonas aeruginosa” (Bioorg Med Chem, 2011).
The source made the active and inactive calls.

Assays:
Salmonella typhimurium [1] = experiment: Antimicrobial activity against Salmonella Typhimurium ATCC 14028 assessed as inhibition of biofilm formation after 24 hrs by spectrophotometry; format: functional, organism-based, Salmonella enterica subsp. enterica serovar Typhimurium; conditions: Salmonella enterica, ATCC 14028, 24 h
In short: (§1)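 Static peg-lid biofilm prevention assay. Twofold serial dilutions in TSB diluted 1/20, 2–3 repeats per compound. Overnight S. Typhimurium ATCC14028 (LB-grown) or P. aeruginosa PA14 (TSB-grown) cultures were diluted 1:100, giving ~10^6 cells/well, then incubated 24 h at 25 °C without shaking. Pegs were PBS-washed, stained 30 min with 0.1% crystal violet, extracted with 30% acetic acid and read at OD570. IC50 was fitted from the concentration gradient.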

Salmonella typhimurium [2] = experiment: Antimicrobial activity against Salmonella Typhimurium ATCC 14028 assessed as inhibition of planktonic cell growth at IC50 after 24 hrs by […]; format: functional, organism-based; conditions: Salmonella enterica subsp. enterica serovar Typhimurium
In short: (§2)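 Planktonic growth was followed by Bioscreen growth curves, not by crystal violet. Overnight cultures were diluted 1:200 in TSB 1/20 and received compound serially diluted in DMSO or EtOH, in triplicate, with solvent controls. Plates were shaken at 25 °C for at least 24 h, reading A600 every 15 min.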

Salmonella typhimurium [3] = experiment: Antimicrobial activity against Salmonella Typhimurium ATCC 14028 assessed as inhibition of planktonic cell growth at 40 uM after 24 hrs by […]; format: functional, organism-based; conditions: Salmonella enterica subsp. enterica serovar Typhimurium; in short: as §2
Pseudomonas aeruginosa [4] = experiment: Antimicrobial activity against Pseudomonas aeruginosa PA14 assessed as inhibition of biofilm formation after 24 hrs by spectrophotometry; format: functional, organism-based; conditions: PA14, 24 h; in short: as §1
Pseudomonas aeruginosa [5] = experiment: Antimicrobial activity against Pseudomonas aeruginosa PA14 assessed as inhibition of planktonic cell growth at IC50 after 24 hrs by […]; format: functional, organism-based; in short: as §2
Salmonella typhimurium [6] = experiment: Antimicrobial activity against Salmonella Typhimurium ATCC 14028 assessed as inhibition of planktonic cell growth at 20 uM after 24 hrs by […]; format: functional, organism-based; conditions: Salmonella enterica subsp. enterica serovar Typhimurium; in short: as §2
Pseudomonas aeruginosa [7] = experiment: Antimicrobial activity against Pseudomonas aeruginosa PA14 assessed as inhibition of planktonic cell growth at 5 uM after 24 hrs by […]; format: functional, organism-based; in short: as §2
Pseudomonas aeruginosa [8] = experiment: Antimicrobial activity against Pseudomonas aeruginosa PA14 assessed as inhibition of planktonic cell growth at 40 uM after 24 hrs by […]; format: functional, organism-based; in short: as §2
Salmonella typhimurium [9] = experiment: Antimicrobial activity against Salmonella Typhimurium ATCC 14028 assessed as inhibition of planktonic cell growth at 80 uM after 24 hrs by […]; format: functional, organism-based; conditions: Salmonella enterica subsp. enterica serovar Typhimurium; in short: as §2
Pseudomonas aeruginosa [10] = experiment: Antimicrobial activity against Pseudomonas aeruginosa PA14 assessed as inhibition of planktonic cell growth at 80 uM after 24 hrs by […]; format: functional, organism-based; in short: as §2
Pseudomonas aeruginosa [11] = experiment: Antimicrobial activity against Pseudomonas aeruginosa PA14 assessed as inhibition of planktonic cell growth at 20 uM after 24 hrs by […]; format: functional, organism-based; in short: as §2

| SMILES | IC50 (Salmonella typhimurium [1]) | IC50 (Pseudomonas aeruginosa [4]) | growth inhibition (GI) (Salmonella typhimurium [2]) | growth inhibition (GI) (Salmonella typhimurium [3]) | growth inhibition (GI) (Pseudomonas aeruginosa [5]) | growth inhibition (GI) (Salmonella typhimurium [6]) | growth inhibition (GI) (Pseudomonas aeruginosa [7]) | growth inhibition (GI) (Pseudomonas aeruginosa [8]) | growth inhibition (GI) (Salmonella typhimurium [9]) | growth inhibition (GI) (Pseudomonas aeruginosa [10]) | growth inhibition (GI) (Pseudomonas aeruginosa [11]) |
| --- | --- | --- | --- | --- | --- | --- | --- | --- | --- | --- | --- |
| CCCCNc1ncc(-c2ccccc2)[nH]1 | 25.3 µM | 31.8 µM | inactive | inactive |  |  |  |  |  |  |  |
| CC(C)CNc1ncc(-c2ccc(Br)cc2)[nH]1 | 2.9 µM | 1.2 µM | inactive | Active | inactive | inactive | inactive |  |  |  |  |
| CCCCCN1c2nccc[n+]2C[C@@]1(O)c1ccc(Br)cc1 | 1.7 µM | 4.2 µM | inactive | inactive | inactive |  |  | inactive |  |  |  |
| CC(C)CN1c2nccc[n+]2C[C@@]1(O)c1ccc(Cl)cc1 | 31.4 µM | 83.4 µM | inactive | inactive |  |  |  |  |  |  |  |
| CC(C)CN1c2nccc[n+]2C[C@@]1(O)c1ccc(Br)cc1 | 5.2 µM | 6.3 µM | inactive | Active | inactive |  |  | inactive |  |  |  |
| O=[N+]([O-])c1ccc(-c2cnc(NC3CCCC3)[nH]2)cc1 | 11.8 µM | 20.2 µM | inactive |  | inactive | inactive |  |  |  |  |  |
| O[C@@]1(c2ccc(I)cc2)C[n+]2cccnc2N1Cc1ccccc1 | 36.7 µM |  | inactive | inactive |  |  |  |  |  |  |  |
| CCCCNc1ncc(-c2ccc(F)cc2)[nH]1 | 15.5 µM | 10.8 µM | inactive |  | inactive |  |  | inactive | inactive |  |  |
| CCCCCN1c2nccc[n+]2C[C@@]1(O)c1ccc(Cl)cc1 | 32.6 µM | 164 µM | inactive | inactive | Active |  |  |  |  |  |  |
| O=[N+]([O-])c1cccc(-c2cnc(NC3CCCCC3)[nH]2)c1 | 630 µM | 4.4 µM |  |  | inactive |  |  | inactive |  |  |  |
| CSc1ccc(-c2cnc(NC3CCCCC3)[nH]2)cc1 | 191 µM | 15.8 µM |  |  | inactive |  |  |  |  |  | inactive |
| Clc1ccc(-c2cnc(NC3CCCC3)[nH]2)cc1 | 4.4 µM | 13.5 µM | inactive | inactive | inactive |  |  | inactive |  |  |  |
| O[C@@]1(c2ccc(F)cc2)C[n+]2cccnc2N1Cc1ccc2c(c1)OCO2 | 17.2 µM |  | inactive | inactive |  |  |  |  |  |  |  |
| Nc1ncc(-c2ccc(Cl)cc2)[nH]1 |  |  | inactive | inactive | inactive |  | inactive |  |  |  |  |
| CC(C)CN1c2nccc[n+]2C[C@@]1(O)c1ccc(Cl)c(Cl)c1 | 8 µM |  | inactive | Active |  |  |  |  |  |  |  |
| O[C@@]1(c2ccccc2)C[n+]2cccnc2N1C1CCCCCCC1 | 58.4 µM | 48.6 µM | Active |  | Active |  |  |  | Active | Active |  |

Further molecules by falling IC50 (Salmonella typhimurium [1]), results first:

| IC50 (Salmonella typhimurium [1]) | IC50 (Pseudomonas aeruginosa [4]) | SMILES | growth inhibition (GI) (Salmonella typhimurium [2]) | growth inhibition (GI) (Salmonella typhimurium [3]) | growth inhibition (GI) (Pseudomonas aeruginosa [5]) | growth inhibition (GI) (Salmonella typhimurium [6]) | growth inhibition (GI) (Pseudomonas aeruginosa [7]) | growth inhibition (GI) (Pseudomonas aeruginosa [8]) | growth inhibition (GI) (Salmonella typhimurium [9]) | growth inhibition (GI) (Pseudomonas aeruginosa [10]) | growth inhibition (GI) (Pseudomonas aeruginosa [11]) |
| --- | --- | --- | --- | --- | --- | --- | --- | --- | --- | --- | --- |
| 378 µM | 54.8 µM | COc1ccc(-c2cnc(NC3CCCCC3)[nH]2)cc1 |  |  | inactive |  |  |  |  | inactive |  |
| 170 µM | 56.1 µM | CNc1ncc(-c2ccc([N+](=O)[O-])cc2)[nH]1 |  |  | inactive |  |  |  |  | inactive |  |
| 139 µM | 22.4 µM | O[C@@]1(c2ccccc2)C[n+]2cccnc2N1C1CCCCC1 | Active |  | inactive |  |  |  |  | Active |  |
| 102 µM | 25.2 µM | CNc1ncc(-c2ccc(F)cc2)[nH]1 |  |  | inactive |  |  | inactive |  |  |  |
| 52.9 µM | 33.8 µM | c1ccc(-c2cnc(NC3CCCC3)[nH]2)cc1 | inactive |  | inactive |  |  | inactive | inactive |  |  |
| 52.6 µM | 46.3 µM | CCCCNc1ncc(-c2ccc(OC)cc2)[nH]1 | inactive |  | inactive |  |  |  | inactive | inactive |  |
| 44.6 µM | > 800 µM | CCCCCCCCNc1ncc(-c2cccc(Br)c2)[nH]1 | inactive |  |  |  |  |  | inactive |  |  |
| 41.8 µM | 41.9 µM | O[C@@]1(c2ccc(Cl)cc2)C[n+]2cccnc2N1C1CCCC1 | Active |  | Active |  |  |  | Active | Active |  |
| 41.8 µM | 3.1 µM | CCCCCCCCNc1ncc(-c2ccc(S(C)(=O)=O)cc2)[nH]1 | inactive |  | inactive |  |  |  | inactive |  | inactive |
| 36.7 µM | 25 µM | O=[N+]([O-])c1ccc(-c2cnc(NC3CCCCC3)[nH]2)cc1 | inactive | inactive |  |  |  |  |  |  |  |
| 33 µM | 16.4 µM | O[C@@]1(c2ccc(Cl)cc2)C[n+]2cccnc2N1C1CCCCC1 | Active |  | inactive |  |  |  | Active | Active |  |
| 30.7 µM | 26.3 µM | Clc1ccc(-c2cnc(NCc3ccccc3)[nH]2)cc1 | inactive | inactive | inactive |  |  | inactive |  |  |  |
| 29.7 µM | 24.9 µM | CCCCN1c2nccc[n+]2C[C@@]1(O)c1ccc(Cl)cc1 | inactive | inactive | inactive |  |  | inactive |  |  |  |
| 27.9 µM | 76.2 µM | O[C@@]1(c2ccc(Cl)cc2)C[n+]2cccnc2N1C1CCCCCC1 | Active |  | Active |  |  |  |  | Active |  |
| 19.1 µM | 3.7 µM | COc1cccc(CNc2ncc(-c3ccc([N+](=O)[O-])cc3)[nH]2)c1 | inactive | inactive | inactive |  |  | inactive |  |  |  |
| 18.3 µM | 20.2 µM | CCCCCCCCCN1c2nccc[n+]2C[C@@]1(O)c1ccc(Cl)cc1 | Active |  | Active |  |  |  |  |  |  |
| 10.9 µM | 27.7 µM | CCCNc1ncc(-c2ccc(Cl)c(Cl)c2)[nH]1 | inactive |  |  | inactive |  |  |  |  |  |
| 10.9 µM | 25 µM | CCCCCCCCNc1ncc(-c2ccc([N+](=O)[O-])cc2)[nH]1 | inactive |  |  |  |  |  | inactive |  |  |
| 5.7 µM | 7.9 µM | Clc1ccc(-c2cnc(NC3CCCC3)[nH]2)cc1Cl | inactive |  | inactive | inactive |  | inactive |  |  |  |
| 4.9 µM | 1.2 µM | CC(C)CNc1ncc(-c2ccccc2)[nH]1 | inactive | inactive | inactive |  | inactive |  |  |  |  |
| 3.8 µM | 22.9 µM | CC(C)CNc1ncc(-c2ccc([N+](=O)[O-])cc2)[nH]1 | inactive | inactive | inactive |  |  |  |  |  |  |
| 2.2 µM | 0.7 µM | CCCCCNc1ncc(-c2ccc(Cl)c(Cl)c2)[nH]1 |  |  | inactive |  | inactive |  |  |  |  |
| 2 µM | 0.9 µM | CC(C)CNc1ncc(-c2ccc(Cl)cc2)[nH]1 | inactive | Active | inactive | inactive | inactive |  |  |  |  |
